Insulin prom act: TRM-6 insulin promoter activation. TRM-6 cells (human fetal islet line), insulin promoter eGFP reporter, imaging; plate-scaled: unstimulated 0, stimulated control 100. activation, % at 2 µM. 130,000 compounds, 0.81% hits. AID 1296;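 active means activation at 2 µM above a set limit, confirmed on inspection of the cell images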;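 further: share of cells whose green reporter signal exceeds an intensity cutoff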
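Test system: TRM-6 insulin promoter–eGFP reporter cells / Quantity: 1,000 cells per well / Reagent: tamoxifen inducer, 0.75 µM, in seeding medium / Compound dosing: 2 µM final, single concentration / Schedule: overnight tamoxifen, then two-day compound incubation at 37 °C / Measured by: automated fluorescence imaging of paraformaldehyde-fixed, Hoechst-counterstained cells, green channel / Read-out: percent activation from GFP-positive cell fraction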
Starred values were filed as active, the others as inactive; [ ] = remark or other dose. The full list was thinned out, with hits kept by preference.

SMILES	Insulin prom act
C=C(C)c1cccc(C(C)(C)NC(=O)N2CCN(c3ccccc3OC)CC2)c1	-8
Cn1nc(C(F)(F)F)c(C(=O)Nc2ccc(F)cc2F)c1Sc1ccc(C(F)(F)F)cc1	-3
CN(CC(=O)N1CCCC1)S(=O)(=O)c1ccc2ccccc2c1	0
Cc1cccc(N=C2NC(=O)/C(=C/c3cccs3)S2)c1	0
C=CCc1cccc(CNc2nc3ccccc3n2CCN2CCOCC2)c1O	169
CCC1CCCCN1C(=S)Nc1ccc(OC(F)F)cc1 (centres undefined)	-9
O=C(Nc1cccc(Cl)c1)/C(=C\c1cccnc1)NC(=O)c1ccco1	-67
Cc1ccc2nc(/C(C#N)=C\c3ccc(Oc4ccc([N+](=O)[O-])cn4)cc3)[nH]c2c1	-4
CCCCC(=O)Nc1ccc(NC(=O)c2ccc(C)c([N+](=O)[O-])c2)cc1OC	8
Fc1ccc(-c2nc3nc4ccccc4nc3n2Cc2ccco2)cc1	-8
CS(=O)(=O)N1CCC(C(=O)N2CCN(Cc3ccccc3)CC2)CC1	438*
CCOC(=O)CC(NC(=O)c1cccc2c1C(=O)N(Cc1cccnc1)C2)c1ccc(OCC)c(OC)c1 (centres undefined)	-7
O=C(CSc1nc2ccccc2o1)N/N=C/c1ccccc1	3
COc1ccc(Nc2nc3c(C)cccc3cc2C#N)c(OC)c1	-8
CS(=O)(=O)Nc1ccccc1C(=O)c1ccccc1	-8
COc1ccccc1OCCSc1nnc(C)n1-c1ccccc1	83*
NC(=O)c1noc(C(=O)N(CC(=O)NC2CCCC2)Cc2ccc3c(c2)OCO3)c1N	456*
O=C(NCCC1=CCCCC1)C1CCN(S(=O)(=O)N2CCCC2)CC1	-7
O=C1CN(Cc2ccccc2)C(=NCc2ccco2)S1	292
COc1ccc2[nH]c(=O)c(CN(C(=O)c3ccccn3)c3ccccc3)cc2c1	200*
CCOc1ccc(N2C(=O)C3C(c4ccccc4F)NN(C(=O)c4ccc(C)cc4)C3C2=O)cc1 (centres undefined)	243
CC1=CC(C)(C)N(C(=O)CSc2nncn2C)c2ccccc21	631*
CCOc1ccc(S(=O)(=O)NCC(=O)N(C)Cc2cccnc2)cc1	79*
CCOC(=O)C(Cc1c[nH]c2ccccc12)NC(=O)c1ccco1 (centres undefined)	-9
CCC(C)(C)NC(=O)C(c1cccn1C)N(C(=O)Cn1nnc2ccccc21)c1ccc(OC)cc1 (centres undefined)	150*
SMILES	Insulin prom act
Cn1cc(Cl)c(C(=O)NNC(=S)NC2CCCCC2)n1	492*
Cc1cc(=O)oc(C)c1C(=O)NCCCN1CCN(c2ccc(F)cc2)CC1	9
CCOc1ccccc1NC(=O)COC(=O)CSc1ccc(Cl)cc1	-8
COc1ccc(-c2cc(C(F)(F)F)nc(-n3ccnc3C)n2)cc1	0
Cc1cc(C(=O)CSc2nnc(-c3cccnc3)n2-c2ccccc2F)c(C)n1CC1CCCO1 (centres undefined)	91*
CCC(C)C(NC(=O)C(C)NC(=O)CNC(=O)CNC(=O)OCc1ccccc1)C(=O)OC (centres undefined)	343
O=C1CNC(=O)/C1=C/c1ccc(O)cc1	3
COc1ccccc1N1CCN(S(=O)(=O)c2cccs2)CC1	3
Cc1ccc(CNC(=O)N[C@@H](Cc2ccccc2)C(=O)O)cc1	7
Cc1csc(NC(=O)c2cccc(S(=O)(=O)N3CCCCC3)c2)n1	0
Cc1cccc(NCC(=O)N/N=C/c2cccc(Br)c2)c1	-3
O=C(COC(=O)c1c(Cl)ccc(Cl)c1Cl)NC(=O)NCc1ccccc1	5
CC(C)NC(=O)c1cc2ccccc2o1	-27
Cc1ccc(C2=CSC3=NS(=O)(=O)CCN23)cc1	-8
C=CCn1c(=NC(=O)CN2C(=O)CCC2=O)sc2cc(S(N)(=O)=O)ccc21	0
Cc1cc(C)nc(SCc2nnc(SCC(=O)Nc3ccccc3C)n2Cc2ccco2)n1	7
O=C(O)CCSc1nnc(SCC(=O)NCC(F)(F)F)s1	9
CN(C)c1ccc(/C=N/N2C(=N)N(c3ccccc3)C(=S)C2=Nc2ccccc2)cc1	252
COc1cc2c3nnc(-c4ccccc4)c-3cn(Cc3ccccc3F)c2cc1OC	525*
Cc1nc2ccc([N+](=O)[O-])cc2s1	8
Cc1[nH]c2ccccc2c1CCN(Cc1cccnc1)C(=S)Nc1ccc(F)cc1	0
Cc1cccc(-c2cc(C(=O)Nc3ccc4c(c3)OCCO4)c3ccccc3n2)c1	-3
CS(=O)(=O)N(CC(=O)NCCSCc1ccccc1)c1ccc2c(c1)OCO2	204*
O=C(Cc1ccccc1)NN1C(=O)C2C3C=CC(C3)[C@@H]2C1=O (some centres undefined)	8
COc1ccc(N2CCN(CCCNC(=O)Nc3ccccc3)CC2)cc1	229
SMILES	Insulin prom act
COCCn1c(=S)[nH]c2ccccc21	-7
O=C(c1cccs1)N1CCN(Cc2ccccn2)CC1	4
O=C(CSc1nnc(-c2cccs2)o1)NCC1CN(Cc2ccccc2)CCO1 (centres undefined)	76*
CCC(C)N1C(=O)/C(=C/c2c(NCCCOC(C)C)nc3c(C)cccn3c2=O)SC1=S (centres undefined)	164*
O=C(OCc1nnc(-c2ccccc2)o1)c1cccnc1Cl	-7
N#CCCn1nc(-c2ccccc2)cc1-n1c(C(F)(F)F)nc2ccccc21	0
Cc1c(NC(=O)COC(=O)CCC(=O)c2ccc(Cl)cc2)c(=O)n(-c2ccccc2)n1C	8
Cc1cc(C)c(NC(=O)Cc2ccc(-n3cccc3)cc2)c(C)c1	3
Cc1ccc(Nc2ncnc3ccccc23)cc1	421*
C=CCSc1nc2ccccc2c2nc(-c3ccccc3)nn12	5
Cc1cc(C)cc(OCC(=O)Nc2nonc2NC(=O)COc2cc(C)cc(C)c2)c1	-6
C=CCN1C=CC(=C/C=C(/C#N)C(=O)OCC)C=C1	163*
CCOc1ccc(OCC)c(S(=O)(=O)NCc2cccnc2)c1	-5
CCCCCOC(=O)Cn1c(N2CCCCCC2)nc2c1c(=O)[nH]c(=O)n2C	118
O=C(OCc1cccs1)c1ccccc1NS(=O)(=O)c1ccc2c(c1)OCCO2	8
CC1CCCC(C)N1C(=O)CSc1nnc(-c2cccs2)o1 (centres undefined)	3
COC(=O)/C=C/c1ccsc1NC(C)=O	-8
COc1ccc(OC)c(NS(=O)(=O)c2ccc(NC(=O)c3ccc(NS(C)(=O)=O)cc3)cc2)c1	2
CCOC(=O)C(=O)NC(C)CCc1ccccc1 (centres undefined)	-7
CC(c1n[nH]c(=S)n1-c1ccc(F)cc1)N1CCCCC1 (centres undefined)	2
CCN(CCCNC(=O)CN1C(=O)COc2ccccc21)c1cccc(C)c1	0
CC(CCc1ccccc1)NC(=O)C1CCN(S(=O)(=O)N2CCOCC2)CC1 (centres undefined)	106
CCc1ccc(NS(=O)(=O)c2cccc3nonc23)cc1	0
Cc1ccc(-c2cc(-c3nnc(SCC(=O)NC(C)C(C)C)n3N)c3ccccc3n2)cc1 (centres undefined)	2
CC(=O)N1CCCc2cc(S(=O)(=O)N3CCC(C)CC3)ccc21	0
Cc1cccc(-c2nnc(NC(=O)c3cccs3)s2)c1	2
C(=C1/CCCC2=C1Nc1ncnn1C2c1ccccc1)/c1ccccc1 (centres undefined)	-73
O=C(CCn1c(=O)oc2ccccc21)N1CCN(c2ccccc2Cl)CC1	128
COc1ccc(Cc2n[nH]c(=S)o2)cc1	479*
